A short description of assay [1]: inhibitors of TNFa-induced NFkB p65 translocation, primary screen, imaging, HUVEC, MLSMR starter and 10KST1 sets (AID 438;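 active = inhibition above 20% together with a positive visual image hit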;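 note: compound added about 3h40 before a 20 min TNFalpha stimulation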;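 for inhibition: signal is the nuclear over cytoplasmic p65 intensity ratio per well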). The following applies: HUVEC TNFa-induced p65 nuclear translocation; cell count: measured here: nuclei count (cytotoxicity indicator), at 2.08 µM; inhibition: at 2 µM, stronger effect = higher value, 0% TNFa-plus-vehicle, 100% no-TNFa wells.
Assay [2] can be described thus: endothelial E-selectin expression blockers – imaging, HUVEC, immunofluorescence, MLSMR starter and 10KST1 sets, primary screen (AID 487;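 active = visually confirmed hit in the image check and inhibition above 20%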;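 for inhibition: signal is fraction of cell area covered by stained E-selectin grains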;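 for nuclei count: 100% = median nuclei count of all wells on the same plate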). The following applies: HUVEC TNFalpha-induced E-selectin immunofluorescence imaging, at 2 µM; inhibition: stronger effect = higher value; nuclei count: measured here: cell number, toxicity.
Assay [3] is described as follows: Primary imaging screen for DUSP6 inhibitors that restore phospho-Erk in transfected HeLa cells, chemical complementation (AID 609;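 active = compounds giving at least 50% inhibition in the cell-based MKP-3 phosphatase rescue imaging test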;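 for inhibition: phospho-Erk level distribution per well compared with pooled transfected vehicle control wells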). The following applies: HeLa MKP-3 transfected, phospho-Erk imaging KS statistic, at 10 µM, cells stimulated with TPA for 15 min.
The target of assay [4] is Dual specificity protein phosphatase 6 (Homo sapiens) (UniProt Q16828). The description is as above. The following applies: HeLa MKP-3 transfected, phospho-Erk imaging KS statistic; at 10 µM; stronger effect = higher value; cells stimulated with TPA for 15 min.
Assay [5] concerns the target Voltage-gated potassium channel subunit beta-2 (Rattus norvegicus) (UniProt P62483). The assay can be described thus: inhibitors of rat Kvbeta2 reductase activity – biochemical, NADPH fluorescence, primary screen (AID 622;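 active = fluorescence slope higher than the sample average by over 3 SD, cut at about -0.22 in these data, passing the limit was not always enough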;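 note: slope of raw intensity against log time taken from 70 to 1610 s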). The following applies: recombinant KvBeta, 4-cyanobenzaldehyde reduction, at 10 µM, stronger effect = higher value.
For assay [6] the target is unchanged. The assay can be described thus: enhancers of rat Kvbeta2 NADPH turnover – biochemical, NADPH fluorescence, primary screen (AID 623;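 active = NADPH fluorescence slope more negative than the mean of all samples by about 3 SD, 99.7% confidence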;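 note: fluorescence intensity change per second fitted from 20 to 320 s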). To be noted: Recombinant KvBeta, NADPH fluorescence decrease slope, 10 min; at 10 µM; stronger effect = lower value.
The target in assay [7] is Muscarinic acetylcholine receptor M4 (Homo sapiens) (UniProt P08173). Briefly: M4-linked GIRK flux change, two-sided – cell-based, HEK293 M4/GIRK, thallium flux, BTC-AM, M4 allosteric agonist project, primary screen (AID 625;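 active = fluorescence slope after compound addition differing from the mean of all tested samples at 99.7% confidence, mostly higher but some lower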;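 note: thallium influx through GIRK channels coupled to M4 in HEK293 cells with BTC-AM dye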). The following applies: at 10 µM, actives lie on both sides. The method, boiled down:
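assay system = HEK293 cells with M4 receptor and GIRK channels | medium = pH 7.3 thallium assay buffer | doses = 10 µM final, single point | timing = cells overnight at 37 °C, BTC-AM loading 1 h, reads 2 min total | signal = BTC-AM fluorescence, 1 Hz kinetic reads | read-out = post-addition slope, 15–24 s, of baseline-normalized fluorescence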

The nature of assay [8]: inhibitors of larval lipid processing in zebrafish, primary screen, whole organism, PED6 fluorescence, gall bladder and intestine (AID 686).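 Note: larvae 5 to 7 days old with five fish per well; signal comes from phospholipase A2 cleavage of quenched PED6 carried via bile; overnight exposure to compound and PED6 before scoring.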 To be noted: Zebrafish larvae PED6 lipid processing, fluorescence scoring; screened at 20 µM (by protocol). The method in brief: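 Also added: quenched phospholipase substrate PED6, 100 nM final, ingested by larvae; System: zebrafish larvae, 5-7 d; Quantity: 5 larvae per well; Compound: 20 µM single dose; Schedule: overnight compound and PED6 incubation; Read-out: visual per-well fluorescence inhibition score; Measured by: By-eye fluorescence microscopy; Medium: E3.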

Assay [9] is described as follows: loss of swimming-algae plug formation – whole organism, Chlamydomonas reinhardtii, WT vs cilia-less mutant, absorbance, 96-well, primary screen (AID 463189;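 active = inhibition at or above 50% relative to wild type and mutant plate controls; inactive = inhibition below 50%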;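 note: 0% = wild type cc124 cells in DMSO and 100% = ciliumless bld1 mutant cells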). To be noted: Chlamydomonas reinhardtii gravitaxis, OD600 absorbance, 2 days; at 10 µM; stronger effect = higher value.
The mark [10] stands for this setting: measured here: cell density z-score.
Setting [11] is: measured here: nuclear c-Myc green intensity z-score.
Setting [12] is: measured here: nuclear pErk red intensity z-score, stronger effect = higher value.

Calls of active or inactive are those of the source.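 Rule for the calls, unless noted: active = a full or partial loss of lipid-probe fluorescence in the fish gall bladder, intestine or both, judged by eye; inactive = no fluorescence loss, or compound toxic to the fish.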

For orientation: inhibition means the drop in the measured response relative to a control, in per cent.

Muscarinic acetylcholine receptor M4 (Homo sapiens), sequence (P08173 whole entry, looked up): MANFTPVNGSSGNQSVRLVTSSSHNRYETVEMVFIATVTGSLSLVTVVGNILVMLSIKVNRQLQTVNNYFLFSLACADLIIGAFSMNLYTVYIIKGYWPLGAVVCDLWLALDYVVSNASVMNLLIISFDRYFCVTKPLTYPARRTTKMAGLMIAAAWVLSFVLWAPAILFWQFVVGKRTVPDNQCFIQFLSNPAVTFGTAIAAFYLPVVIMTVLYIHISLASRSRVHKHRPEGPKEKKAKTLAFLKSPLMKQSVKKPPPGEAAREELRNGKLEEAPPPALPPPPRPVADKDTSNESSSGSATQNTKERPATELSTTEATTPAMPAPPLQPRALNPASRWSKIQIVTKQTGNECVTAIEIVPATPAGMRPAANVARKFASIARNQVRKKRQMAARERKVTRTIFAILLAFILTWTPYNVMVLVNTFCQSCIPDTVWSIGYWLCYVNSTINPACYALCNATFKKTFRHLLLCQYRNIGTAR
Voltage-gated potassium channel subunit beta-2 (Rattus norvegicus), sequence (P62483 whole entry, looked up): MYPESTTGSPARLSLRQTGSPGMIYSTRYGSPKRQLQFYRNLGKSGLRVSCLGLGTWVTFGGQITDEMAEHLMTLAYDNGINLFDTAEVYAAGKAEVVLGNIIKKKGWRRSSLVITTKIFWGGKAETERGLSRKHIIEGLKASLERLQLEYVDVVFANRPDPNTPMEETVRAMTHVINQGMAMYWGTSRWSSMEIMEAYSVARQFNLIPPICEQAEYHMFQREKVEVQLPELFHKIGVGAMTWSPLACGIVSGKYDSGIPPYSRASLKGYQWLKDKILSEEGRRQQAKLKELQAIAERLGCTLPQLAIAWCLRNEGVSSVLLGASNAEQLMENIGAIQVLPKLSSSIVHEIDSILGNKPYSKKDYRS
Dual specificity protein phosphatase 6 (Homo sapiens), sequence (Q16828 whole entry, looked up): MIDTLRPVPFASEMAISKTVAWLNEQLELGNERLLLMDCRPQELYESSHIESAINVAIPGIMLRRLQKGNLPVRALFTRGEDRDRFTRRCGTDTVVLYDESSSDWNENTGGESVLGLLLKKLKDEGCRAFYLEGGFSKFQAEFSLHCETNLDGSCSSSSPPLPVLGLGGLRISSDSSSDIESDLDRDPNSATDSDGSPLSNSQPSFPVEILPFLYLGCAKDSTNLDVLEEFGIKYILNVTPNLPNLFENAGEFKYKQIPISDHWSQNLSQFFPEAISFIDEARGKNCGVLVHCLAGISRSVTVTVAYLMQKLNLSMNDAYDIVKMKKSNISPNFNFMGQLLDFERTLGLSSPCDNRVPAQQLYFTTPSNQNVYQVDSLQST

In the case of `COc1ccc(C2C(C#N)=C(C)NC3=C2C(=O)c2ccccc23)cc1` (stereo unspecified), the cell count in [1] was determined as 678. In addition, the inhibition in assay [1] is 0.7% (inactive); in assay [2] it was -27.5% (inactive); in [4], 21.8% (inactive); in assay [9], -2.6% (inactive). This molecule yielded a nuclei count in assay [2] of 145%. The figures for the z-score in [3] (setting [10]), in [3] (setting [11]) and in assay [3] (setting [12]) were 1.09, 1.69 and -1.69, respectively. Further, the fluorescence slope in assay [5] is -0.5 (inactive); in [7] it was 0.00419 (inactive). The NADPH fluorescence slope in [6] is -4.8e-05 (inactive). In assay [8], the outcome was inactive.

Take `O=c1c2c3c(sc2n2cnnc2n1C1CCCCC1)CCC3`: in assay [1], the cell count is 363. Further, the inhibition in [1] is -3.6% (inactive); in assay [2] it was -2% (inactive); in [4] it was -2.59% (inactive); in assay [9] it was 33.2% (inactive). In addition, in assay [2], the nuclei count was 172%. Moreover, the z-score was -0.995 in assay [3] (setting [10]), -0.714 in assay [3] (setting [11]) and 0.683 in [3] (setting [12]). The fluorescence slope is -0.434 (inactive) in assay [5] and 0.00453 (inactive) in [7]. The NADPH fluorescence slope in assay [6] was -0.000131 (inactive). In addition, the result in assay [8] was inactive.

For the molecule `CSc1nc2[nH]c3c(c2c2ncnn12)CCCC3`, in assay [1], the cell count was 547. The inhibition is -3.6% (inactive) in assay [1], 37.3% (inactive) in [2], 1.98% (inactive) in [4] and 44.1% (inactive) in assay [9]. The molecule also came in with a nuclei count in [2] of 171%. Moreover, the z-score was -0.205 in [3] (setting [10]), -0.317 in assay [3] (setting [11]) and -0.0331 in assay [3] (setting [12]). The fluorescence slope is -0.379 (inactive) in assay [5] and 0.00321 (inactive) in assay [7]. Further, the NADPH fluorescence slope in assay [6] is -4.9e-05 (inactive). The molecule was classed as inactive in [8].

In the case of `Cc1nnc(N2CCOCC2)c2ccccc12`, in assay [1], the cell count came out at 590. The inhibition is -0.6% (inactive) in assay [1], -63.6% (inactive) in [2], 1.63% (inactive) in assay [4] and 14.9% (inactive) in assay [9]. The nuclei count in [2] turned out to be 148%. Also, the z-score is 0.561 in assay [3] (setting [10]), 0.102 in assay [3] (setting [11]) and -1.27 in [3] (setting [12]). Moreover, the fluorescence slope in [5] is -0.472 (inactive); in assay [7], 0.00562 (inactive). The NADPH fluorescence slope in assay [6] is -0.000134 (inactive). The call in [8] was inactive.

In the case of `Cc1ccc(-c2nn(CCC(=O)NCC3CCCO3)c(=O)c3ccccc23)cc1` (stereo unspecified), in [1], the cell count is 465. The inhibition was -2.6% (inactive) in [1], -99.3% (inactive) in [2], -7.28% (inactive) in assay [4] and -0.115% (inactive) in [9]. The molecule further showed a nuclei count in [2] of 155%. The values for the z-score in assay [3] (setting [10]), in assay [3] (setting [11]) and in assay [3] (setting [12]) were -0.415, 0.704 and -0.137, respectively. Moreover, the fluorescence slope in assay [5] is -0.422 (inactive); in assay [7], 0.0051 (inactive). The NADPH fluorescence slope in assay [6] was -5.3e-05 (inactive). In addition, the result in [8] was inactive.

`COc1ccc(C2C(C#N)=C(N)Oc3cc(C)n(CCN4CCOCC4)c(=O)c32)cc1OC` (stereo unspecified): in assay [1], the cell count turned out to be 520. Moreover, the inhibition in assay [1] was -5.9% (inactive); in assay [2], 0.9% (inactive); in assay [4], -10.1% (inactive); in assay [9], 1.58% (inactive). For the same molecule, the nuclei count in [2] was found to be 110%. The z-score in assay [3] (setting [10]) is -1.19; in assay [3] (setting [11]), 0.613; in [3] (setting [12]), -1.48. Also, the fluorescence slope was -0.468 (inactive) in assay [5] and 0.00521 (inactive) in assay [7]. Moreover, the NADPH fluorescence slope in assay [6] is -3.9e-05 (inactive). In [8], the molecule was classed as inactive.

`COC(=O)c1[nH]c2ccc(Cl)cc2c1NC(=O)C1CC1`: the cell count in assay [1] was 489. The inhibition was -0.3% (inactive) in [1], -43.6% (inactive) in assay [2], -4.59% (inactive) in [4] and -10.7% (inactive) in assay [9]. This molecule also returned a nuclei count in assay [2] of 120%. Also, the z-score was -0.422 in assay [3] (setting [10]), -0.0225 in assay [3] (setting [11]) and -0.572 in assay [3] (setting [12]). For the same molecule, the values for the fluorescence slope in [5] and in assay [7] were -0.451 (inactive) and 0.00568 (inactive), respectively. For the same molecule, the NADPH fluorescence slope in assay [6] is -5.4e-05 (inactive). In addition, the result in assay [8] was inactive.

The values are drawn from PubChem BioAssay.
